Screening results as filed in PubChem BioAssay.
SENP1 FRET inh: SENP1 (human) catalytic domain inhibition; Q9P0U3; recombinant SENP1 catalytic domain, CyPet-SUMO1-YPet FRET cleavage; inhibition, % at 10 µM; 0.21% of 360,000 active; AID 624204;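 active means inhibition at least 30% at 10 µM, raw YFP signal under a set limit, fluorescence ratio 0.5 to 1.5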;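 further: 0% = enzyme with DMSO and 100% = no enzyme wells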
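Test system: hSENP1 catalytic domain, recombinant; Amount: 20 pM final SENP1 enzyme; Medium: Tris pH 8 buffer plus EDTA, NaCl, BME, BSA, NP40, catalase; Schedule: 50 min enzyme reaction, room temperature, light-protected; Technique: FRET fluorescence in CFP and YFP emission channels; Controls: no-enzyme wells low, DMSO-plus-enzyme wells high control.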
GRK2 inh: blocks RNA aptamer binding to human GRK2. inhibition of aptamer binding, % at 10 µM. 0.59% of 330,000 active. AID 488847. P25098. bead flow cytometry, FAM-aptamer displacement from GRK2;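 active means inhibition of aptamer binding above 40%, roughly 3 SD of noise, on plates passing a quality check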;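 further: median bead fluorescence of bound FAM aptamer so fluorescent compounds give negative values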
Beta2AR agonist: agonists of human beta-2 adrenergic receptor inducing internalization; AID 504454; 0.43% of 340,000 active; response, % (no concentration beside the values); Am2.2-beta2AR cells, FAP receptor internalization, flow cytometry; P07550;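 active means response above a set limit, near 3 SD of response in nonfluorescent compounds, cut at about 42% in these data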
ABHD5-PLIN5 inh: ABHD5-PLIN5 protein interaction inhibition | Q00G26+Q8WTS1 | inhibition, % at 4 µM | 0.78% of 360,000 active | Split G. princeps luciferase complementation, luminescence, 4 h;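 active means inhibition above the mean inhibition across every tested compound plus 3 SD, cut at about 22% in these data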;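 further: 0% = DMSO only wells and the 100% control is not disclosed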
Target sequence (Q00G26 whole entry, looked up): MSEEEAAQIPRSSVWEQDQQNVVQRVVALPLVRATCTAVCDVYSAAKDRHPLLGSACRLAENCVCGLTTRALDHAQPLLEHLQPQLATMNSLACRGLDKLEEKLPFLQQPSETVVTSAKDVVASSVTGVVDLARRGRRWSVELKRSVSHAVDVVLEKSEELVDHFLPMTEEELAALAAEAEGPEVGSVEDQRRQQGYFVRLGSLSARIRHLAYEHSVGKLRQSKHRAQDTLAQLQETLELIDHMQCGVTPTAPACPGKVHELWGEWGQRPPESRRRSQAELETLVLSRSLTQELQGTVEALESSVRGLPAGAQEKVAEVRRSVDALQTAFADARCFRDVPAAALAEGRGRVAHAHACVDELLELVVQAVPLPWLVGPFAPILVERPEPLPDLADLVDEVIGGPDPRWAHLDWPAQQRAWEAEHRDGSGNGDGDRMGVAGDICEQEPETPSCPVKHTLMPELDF
Target sequence (Q8WTS1 whole entry, looked up): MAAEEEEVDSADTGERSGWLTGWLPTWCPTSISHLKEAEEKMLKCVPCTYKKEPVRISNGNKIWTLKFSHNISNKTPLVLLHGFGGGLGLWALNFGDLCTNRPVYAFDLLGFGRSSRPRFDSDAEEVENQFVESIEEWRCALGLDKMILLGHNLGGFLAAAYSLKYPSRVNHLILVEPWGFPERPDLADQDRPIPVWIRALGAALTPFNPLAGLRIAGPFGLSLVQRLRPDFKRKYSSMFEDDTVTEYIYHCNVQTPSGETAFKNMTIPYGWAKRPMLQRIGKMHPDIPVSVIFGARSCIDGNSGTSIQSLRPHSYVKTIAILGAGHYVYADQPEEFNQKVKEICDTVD
NadD block: blocks S. aureus nicotinate mononucleotide adenylyltransferase; 0.78% of 360,000 active; inhibition, % at 20 µM; purified NadD enzyme, colorimetric absorbance read-out; in the data active means inhibition above about 26%
NadD inh conf: NadD (S. aureus) inhibition, single concentration confirmation; shares compounds with NadD block; purified S. aureus NadD, colorimetric enzyme assay; inhibition, % at 20 µM; 13% of 2,000 active; in the data active means inhibition mostly above about 42%, no sharp cut-off; inactive means mostly below about 42%
* = called active by the depositor; . = not tested or not shown. An excerpt weighted towards active compounds, which were near 2.5% of everything screened.

SMILES	SENP1 FRET inh	GRK2 inh	Beta2AR agonist	ABHD5-PLIN5 inh	NadD block	NadD inh conf
Nc1nccnc1C(=O)OCC(=O)NCCc1ccc(Cl)cc1	-30.3	0.0	-5.9	8.2	3.6	.
Cc1[nH]n(-c2ccc(Br)cc2)c(=O)c1C=Nc1ccc(S(=O)(=O)Nc2nccs2)cc1	1.7	0.0	20.6	-9.0	42.0*	40.1
N#C/C(=C\c1ccc(-c2nc3ccccc3s2)o1)C(N)=O	-34.2	1.0	18.6	2.4	6.2	.
COC(=O)c1ccc(N=c2sc(C(=O)OC)cc(=O)n2C)cc1	2.2	.	8.2	-3.3	2.3	.
O=c1[nH]c(C2CCCN(S(=O)(=O)c3ccccc3Cl)C2)nc2c1nnn2Cc1ccc2c(c1)OCCO2 (stereo not drawn)	1.1	2.0	5.7	11.2	37.4*	35.1
Cc1cccc(NCC(=O)N/N=C\c2ccccn2)c1	2.2	2.0	-8.4	-0.9	-4.5	.
CC(=O)c1cccc(S(=O)(=O)N2CCCC(c3nc4c(nnn4Cc4cccc(Cl)c4)c(=O)[nH]3)C2)c1 (stereo not drawn)	0.1	0.0	-5.7	-1.9	45.7*	24.3
CCOc1ccc(S(=O)(=O)N2CCOCC2)cc1NC(=O)c1ccccc1F	1.2	1.0	8.0	0.0	-0.7	.
O=C(CSc1nnc(-c2cc3ccccc3cc2O)n1Cc1ccco1)N1CCc2ccccc2C1	-9.5	3.0	20.2	6.5	41.0*	53.6*
CC(C)=CCC/C(C)=C/CNC(=O)C[C@H]1C[C@H](C(=O)N(C(C)C)C(C)C)[C@@]2(C)c3[nH]c4cc(-c5ccco5)ccc4c3CCN2C1=O	-28.2	5.0	-4.5	12.1	33.5*	-1.6
COc1ccc(/C=C2/CCc3ccccc3C2=O)cc1OC	-13.6	0.0	14.3	10.0	-4.6	.
CSc1ccc(Cl)c(C(=O)N(C)CC(=O)Nc2ccc(N3CCOCC3)cc2)c1	0.0	2.0	2.1	-0.5	4.1	.
O=C(O)CNS(=O)(=O)Cc1ccccc1	0.3	0.0	8.9	-4.5	-2.0	.
COc1ccc(/C=C2\SC(=O)N(CC(=O)Nc3ccc(O)cc3)C2=O)cc1OC	-6.6	0.0	1.3	-0.4	-4.6	.
O=C(O)c1cccc(NC(=O)c2ccc3c(c2)C(=O)N(c2ccccc2)C3=O)c1	0.7	0.0	2.5	-0.3	-6.0	.
c1cnc2nc(-c3ccc4c(c3)OCO4)cn2c1	-1.8	0.0	-8.8	-3.8	-2.8	.
COC(=O)c1ccc(NC(=O)CCn2c(=O)oc3ccccc32)cc1	-3.5	5.0	-6.7	-4.7	-3.4	.
CN(C)CC1CCCCC1OC(=O)c1ccc(Cl)cc1 (stereo not drawn)	1.6	0.0	2.9	1.5	-5.3	.
Nc1ncc2c(n1)-c1cc(Cl)ccc1SC2	-3.8	0.0	0.5	7.5	29.4*	5.3
CCCN1C(C)C(C(=O)OCC)=CN(Cc2ccc(Br)cc2)S1(=O)=O (stereo not drawn)	4.1	0.0	22.6	-6.6	0.2	.
O=C(NNc1nc2ccc(Cl)cc2s1)c1cc(-c2cccs2)nc2ccccc12	17.8	0.0	4.1	-18.0	44.0*	47.6*
N#CCc1c(C#N)c(N)nc(N2CCN(S(=O)(=O)c3ccccc3)CC2)c1C#N	-10.3	1.0	4.8	9.6	7.5	.
Cc1ccccc1CC1(CO)CCCN(Cc2cn[nH]c2-c2ccccc2)C1 (stereo not drawn)	2.4	0.0	8.5	6.4	-3.5	.
COc1ccc(C)cc1Nc1nc(-c2c[nH]c3ccccc23)cs1	-18.5	0.0	-22.4	-25.7	39.3*	36.4
CCOc1ccc(NC(=O)CN(C)c2ccc(S(=O)(=O)N3CCOCC3)cn2)cc1OCC	0.6	3.0	-3.7	-1.8	0.1	.
SMILES	SENP1 FRET inh	GRK2 inh	Beta2AR agonist	ABHD5-PLIN5 inh	NadD block	NadD inh conf
Cc1ccccc1N1CCN(CCN2C(=O)CC(=C3c4ccccc4-c4ccccc43)C2=O)CC1	17.6	3.0	9.5	7.5	30.6*	39.0
Cc1ccc(Cl)cc1N(CC(=O)NC1CCCC1)C(=O)c1csnn1	1.0	0.0	-8.5	2.8	2.1	.
N#C/C(=C/c1ccc(-c2ccc([N+](=O)[O-])cc2)o1)C(=O)Nc1nc(-c2cccs2)cs1	11.7	.	2.9	-5.1	48.3*	6.0
COc1ccc(/C=C/C(=O)c2ccccn2)cc1	-88.6	0.0	4.2	7.3	-1.5	.
Cc1ccccc1NC(=O)c1sc2nc3c(c(-c4ccco4)c2c1N)CCCC3	-18.4	1.0	15.4	-2.1	32.6*	4.1
c1ccn2cc(-c3ccc4c(c3)OCO4)cc2c1	-5.4	0.0	12.1	3.2	29.0*	34.9
Oc1ccc(Br)cc1/C=N/n1c(-c2ccccc2)n[nH]c1=S	-28.5	4.0	12.4	-1.8	7.1	.
Cc1cc2cc(CNC(=S)NCc3ccccc3)ccc2n1C	-11.9	2.0	-4.5	8.1	52.5*	-9.9
CC(C)C(=O)N1CCC1(C)C(=O)NCc1cc(Cl)ccc1F (stereo not drawn)	-1.1	.	.	10.4	0.0	.
CCOC1=C2CN(S(=O)(=O)c3ccc(C)cc3)[C@H](c3ccccc3)C[C@@H]2N(S(C)(=O)=O)[C@H](c2ccccc2)C1	-16.7	.	.	-0.5	15.4	.
CCc1cc2c(=O)c(-c3cnn(-c4ccccc4)c3)c(C)oc2cc1OCC(=O)Nc1ccc(F)c(F)c1	1.6	0.0	-7.0	-2.3	32.5*	6.6
Cc1ccc(C(=O)N/N=C(/CC(=O)c2cccs2)C(F)(F)F)cc1	22.6	0.0	7.4	-2.6	-3.7	.
Cc1ccc(C(=O)O)cc1NC(=O)CSc1nnc(-c2ccccc2F)n1C1CCCCC1	2.0	1.0	3.1	-4.0	5.7	.
Cc1ccc(N(C)S(=O)(=O)c2cccc(C(=O)NCC(c3ccco3)N3CCCC3)c2)cc1 (stereo not drawn)	-3.5	0.0	4.1	9.9	-7.8	.
COc1cc(/C=C/C(=O)CC(=O)/C=C/c2ccc(O)c(OC)c2)ccc1O	-29.0	9.0	-70.9	31.5*	56.5*	51.8*
Cc1cccc(-c2nnc(SCC(=O)c3ccc(O)cc3O)n2C)c1	-1.1	0.0	-1.7	-7.3	4.3	.
Nc1c(C(=O)c2ccccc2)sc2snc(SCC(=O)c3ccccc3)c12	20.7	0.0	-88.7	-21.1	36.9*	3.3
Cc1ccc(-c2cc(C(F)F)n3ncc(C(=O)Nc4c(C)nn(Cc5c(Cl)cccc5Cl)c4C)c3n2)cc1	1.2	0.0	18.1	1.9	32.4*	-0.5
COc1cc(NC(=O)COc2ccc(Cl)cc2)ccc1-c1cc2ccccc2oc1=O	-35.3	0.0	31.4	-11.1	38.1*	5.2
O=C(Cn1cnc([N+](=O)[O-])c1)c1ccc(Cl)cc1	1.4	2.0	1.1	-2.4	-6.8	.
COc1cc(NC(=O)COc2ccc(Cl)cc2)ccc1NC(=O)C(C)C	1.1	5.0	-9.1	-0.5	-8.0	.
